An excerpt weighted towards active compounds, which were near 4.4% of everything screened.
HSF1 inh: HSF1 inhibitors in luciferase reporter cells, primary screen, cell-based, NIH3T3, luminescence; NIH3T3-HGL HSE-luciferase, MG132-induced, luminescence 8 h; active compounds read low; activity change, negative = inhibition, % at 7.5 µM (by protocol); actives 0.77% (n = 300,000);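 active means more than half of replicate wells show activity change below -50%, luminescence cut by over half; inconclusive means some wells, but at most half, below -50%; inactive means no replicate well below -50%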;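 further: luciferase reports HSF-1 transcriptional activity via heat shock element; 0% = median of DMSO wells and -100% = zero luminescence signal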
HIF activator: HIF pathway transcriptional activators, primary screen, cell-based, U2OS HRE-luciferase, luminescence; U2OS HRE-luciferase reporter; normalized: DMSO 0%, desferrioxamine 100%; activation, % at 7.5 µM (by protocol); actives 0.32% (n = 300,000); AID 1910, 2009;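 active means mean activation of at least 10% of the iron chelator positive control signal, with at least half of replicates also reaching 10%; inconclusive means mean and replicate majority disagree about reaching 10%; inactive means mean and most replicates under 10%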
Calb FLC: C. albicans growth inhibition with fluconazole, primary screen, CaCi-2 strain, Alamar Blue fluorescence | actives 0.57% (n = 300,000) | growth inhibition, % (concentration not given with the values) | C. albicans CaCi-2 + fluconazole, 48 h | AID 1979, 2009;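 active means growth inhibition above about 58% in most replicates, limit read from the data, passing the limit was not always enough; inconclusive means exactly half the replicates above a set limit; inactive means most replicates below a set limit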;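 further: all wells also contain fluconazole at 8 µg/ml as a sub-toxic cotreatment; 0% = median of DMSO wells and 100% = median of geldanamycin control wells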
HSF-1 act: HSF-1 activators, primary screen, NIH3T3-HGL cells, MG132 stress, luminescence, single point; actives 1.7% (n = 300,000); activation, % at 9 µM; NIH3T3-HGL HSF-1 luciferase reporter, 8 h; 100% = twice DMSO control signal;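 active means mean replicate activation of at least 50% with a set share of replicates each reaching 50%; inconclusive means only one of those two conditions met; inactive means mean below 50% and too few replicates reaching it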;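 further: 0% = median of the neutral control wells and 100% = twice that signal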
T cruzi repl: inhibitors of intracellular T. cruzi growth, primary screen, luminescence, NIH3T3 host cells. T. cruzi beta-gal in NIH3T3, 90 h. inhibition, % (no concentration beside the values). actives 1.4% (n = 300,000);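 active means mean inhibition across valid replicates above about 55%, limit read from the data; inconclusive means mean below that limit but half or more replicates reach it; inactive means mean below it, under half of replicates reach it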;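 further: signal also drops with host cell toxicity which is not excluded here; 0% = plate median of DMSO wells and 100% = zero luminescence signal; higher percent means less beta-gal luminescence so fewer parasites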
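compound dosing = single 50 nL compound addition per well in DMSO | material = NIH/3T3 host cells with β-galactosidase reporter T. cruzi | input = 5,000 host fibroblasts per well | timing = ≥90 h infection period, 3 h prior cell attachment | read-out basis = percent inhibition of parasite-derived β-gal signal | detection = GalScreen β-gal luminescence, detergent lysis, 60 min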
* hit, by the source's call.

How did COc1ccc(CCCC(=O)N/N=C/c2ccccc2OC)cc1 do in these assays?
HSF1 inh: 1; HIF activator: 0; Calb FLC: -15; HSF-1 act: 12; T cruzi repl: -7

How did N#Cc1c(NCc2ccccc2)ccnc1Cl do in these assays?
HSF1 inh: -7; HIF activator: 1; Calb FLC: -5; HSF-1 act: 6; T cruzi repl: -1

Results for Cc1cc(Cl)ccc1N(CC(=O)NCc1ccc2c(c1)OCO2)S(C)(=O)=O ?
HSF1 inh: -5; HIF activator: -1; Calb FLC: -31; HSF-1 act: -1; T cruzi repl: -12

Results for O=C(c1cccc(S(=O)(=O)N2CCN(c3ccccc3)CC2)c1)N1CCN(c2ccccc2O)CC1 ?
HSF1 inh: 8; HIF activator: 0; Calb FLC: 2; HSF-1 act: 6; T cruzi repl: 11

How did COc1ccc(C(=O)O/N=C(\N)c2ccccc2)cc1 do in these assays?
HSF1 inh: -46; HIF activator: -1; Calb FLC: -20; HSF-1 act: -45; T cruzi repl: -6

Results for C/C(=N\NC(=O)c1cc(C2CC2)nc2ccccc12)c1ccc(O)cc1O ?
HSF1 inh: 1; HIF activator: 4; Calb FLC: 101*; HSF-1 act: 6; T cruzi repl: 9

How did N/C(=N\OC(=O)c1ccc(Cl)cc1Cl)c1ccccn1 do in these assays?
HSF1 inh: -65*; HIF activator: -2; Calb FLC: 26; HSF-1 act: -74; T cruzi repl: -1

Results for O=Nc1c(O)n(Cc2cccc(C(F)(F)F)c2)c2ccccc12 ?
HSF1 inh: -6; HIF activator: -1; Calb FLC: 117*; HSF-1 act: -5; T cruzi repl: 22

Results for CCc1cc(C(=O)c2ccc(OC)cc2)c(N)s1 ?
HSF1 inh: 30; HIF activator: 0; Calb FLC: -19; HSF-1 act: 59*; T cruzi repl: 12

What do the screens show for `COc1ccc(CNC(=O)c2ccc(N3CCOCC3)c([N+](=O)[O-])c2)cc1`?
HSF1 inh: -1; HIF activator: 0; Calb FLC: 14; HSF-1 act: 11; T cruzi repl: -3

How did CC(NC(=O)CCC(=O)N1CCCCCC1)c1ccccc1 (stereo not drawn) do in these assays?
HSF1 inh: 1; HIF activator: -12; Calb FLC: -10; HSF-1 act: 18; T cruzi repl: -11

How did COc1ccc(OCCCC(=O)Nc2nc(-c3ccccn3)cs2)cc1 do in these assays?
HSF1 inh: 3; HIF activator: 0; Calb FLC: 4; HSF-1 act: -2; T cruzi repl: 62*

Results for Cc1c(/C(O)=C2/C(=O)C(=O)N(Cc3cccnc3)C2c2cccs2)cnn1-c1ccccc1 (stereo not drawn) ?
HSF1 inh: -64*; HIF activator: 1; Calb FLC: 4; HSF-1 act: -68; T cruzi repl: -3

What do the screens show for `Cc1ccc(C(=O)c2cn[nH]c2-c2cc(Cl)ccc2O)cc1`?
HSF1 inh: 1; HIF activator: 0; Calb FLC: 13; HSF-1 act: 12; T cruzi repl: -17

Results for COc1cc2c(cc1OC)CN(C(=O)C1CCCN1S(=O)(=O)c1ccc(C)cc1)CC2 (stereo not drawn) ?
HSF1 inh: -6; HIF activator: 0; Calb FLC: -15; HSF-1 act: -12; T cruzi repl: 5

Results for CC1CN(C)C(C)CC1OC(=O)C(c1ccccc1)c1ccccc1 (stereo not drawn) ?
HSF1 inh: -2; HIF activator: 1; Calb FLC: -15; HSF-1 act: 10; T cruzi repl: 52

How did CC(=O)c1c(C)[nH]c(C2=NNC(=NCc3ccccc3)SC2)c1C do in these assays?
HSF1 inh: 0; HIF activator: -1; Calb FLC: 15; HSF-1 act: -13; T cruzi repl: -4

What do the screens show for `CCC(C)NC(=O)CNC(=O)c1nn(-c2ccc(OC)cc2OC)c(=O)c2ccccc12` (stereo not drawn)?
HSF1 inh: -2; HIF activator: -21; Calb FLC: 17; HSF-1 act: 26; T cruzi repl: -9

What do the screens show for `CCc1ccc(C(=O)N/N=C(\C)c2ccncc2)s1`?
HSF1 inh: -74*; HIF activator: 0; Calb FLC: -18; HSF-1 act: -79; T cruzi repl: 8

What do the screens show for `COc1cc(OC)c(S(=O)(=O)Nc2ccc(C)cn2)cc1NC(C)=O`?
HSF1 inh: -4; HIF activator: 0; Calb FLC: -6; HSF-1 act: 0; T cruzi repl: -14

How did COc1ccc(N=CC2=C(O)c3ccccc3C2=O)c(OC)c1 do in these assays?
HSF1 inh: -73*; HIF activator: -3; Calb FLC: 24; HSF-1 act: -78; T cruzi repl: 19

Results for Cc1cc(C)c2nc(-c3cccnc3)cc(C(=O)NC(C)c3cnn(C)c3C)c2c1 (stereo not drawn) ?
HSF1 inh: 10; HIF activator: 0; Calb FLC: 6; HSF-1 act: 10; T cruzi repl: 11

How did COc1ccc(C(=O)c2c[nH]cc2-c2ccccc2)cc1 do in these assays?
HSF1 inh: -57*; HIF activator: 0; Calb FLC: -12; HSF-1 act: -69; T cruzi repl: -17

How did O=C(Nc1ccc(Br)cc1)c1cnc[nH]1 do in these assays?
HSF1 inh: 10; HIF activator: 4; Calb FLC: 4; HSF-1 act: -2; T cruzi repl: 12

What do the screens show for `Cc1nnc(N2C(=O)c3cccc4cccc(c34)C2=O)s1`?
HSF1 inh: -55*; HIF activator: -1; Calb FLC: -6; HSF-1 act: -63; T cruzi repl: -7

Results for Fc1ccc(Sc2ccccc2CNC2=NCCN2)cc1 ?
HSF1 inh: 9; HIF activator: 0; Calb FLC: -9; HSF-1 act: 55*; T cruzi repl: 63*

What do the screens show for `COCCn1c(=O)[nH]c2cc(C(=O)N3CCN(c4ccccc4)CC3)ccc2c1=O`?
HSF1 inh: -2; HIF activator: 0; Calb FLC: -4; HSF-1 act: -6; T cruzi repl: 1

How did COc1cc2c(O)c3c(c(-c4ccc5c(c4)OCO5)c2cc1OC)C(=O)OC3 do in these assays?
HSF1 inh: 1; HIF activator: 0; Calb FLC: 82*; HSF-1 act: -10; T cruzi repl: 57*

What do the screens show for `Cc1cc2c(=O)n(Cc3ccco3)c(SCC(=O)c3ccc(Cl)s3)nc2s1`?
HSF1 inh: 27; HIF activator: 0; Calb FLC: 11; HSF-1 act: 78*; T cruzi repl: 20
